Reference: PMC2882528 (Molecular pharmaceutics, 2010)

Key:
Assay type in all cases: cell-based, rat
[1] = system: IEC-6 stable cell line expressing SEAP; assay: SEAP enzyme activity assay; conditions: ritonavir 15 µM; VC 15 µg/ml, VE 20 µg/ml, EL 20 µg/ml, OA 10 µg/ml; 24 h
Outline: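 An IEC-6 line stably transfected with pSEAP reporter plasmid is treated for 24 h with test compound (15 µM) alone or with individual antioxidant. DMSO is the vehicle control and thapsigargin 100 nM is the ER-stress reference. Secreted alkaline phosphatase activity is expressed as percent of vehicle control. Results are mean ± SD of 3 independent experiments.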

[2] = system: CHOP; assay: Western blot analysis of CHOP; conditions: IEC-6 cells, 4 h; for Effect of antioxidant on ritonavir-induced CHOP expression: ritonavir 15 µM
[3] = system: IEC-6 cells; assay: Measurement of intracellular ROS; conditions: ritonavir 15 µM, VC 15 µg/ml, EL 20 µg/ml, OA 10 µg/ml, 4 h
Outline: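 IEC-6 rat intestinal epithelial cells (passages 15-20; DMEM, 10% FBS, 0.1 U/mL insulin, penicillin/streptomycin, 37 °C, 5% CO2) in 12-well plates are exposed for 4 h to test compound with or without antioxidant, all in DMSO. One fraction is used for protein. The other is lysed in 0.1 N NaOH/50% methanol and centrifuged, and fluorescence is read at ex 485/em 520 nm. Results are mean ± SD of 3 independent experiments.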

With `CCCCCCCC/C=C\CCCCCCCC(=O)O` [oleic acid] the “Effect of antioxidant on ritonavir-induced inhibition of SEAP activity” value [1] was “significantly inhibited”, the “Effect of antioxidant on ritonavir-induced CHOP expression” value [2] was “significantly reduced” and the “Effect of antioxidant on ritonavir-induced ROS production” value [3] was “able to reduce”.
vitamin E was tested, and the “Effect of antioxidant on ritonavir-induced inhibition of SEAP activity” value [1] was “significantly inhibited” and the “Effect of antioxidant on ritonavir-induced CHOP expression” value [2] was “less effect”.
For `CCCCC/C=C\C/C=C\CCCCCCCC(=O)OCC` [ethyl linoleate], the “Effect of antioxidant on ritonavir-induced inhibition of SEAP activity” value [1] was “significantly inhibited”, the “Effect of antioxidant on ritonavir-induced CHOP expression” value [2] was “significantly reduced” and the “Effect of antioxidant on ritonavir-induced ROS production” value [3] was “able to reduce”.
`O=C1O[C@H]([C@@H](O)CO)C(O)=C1O` [vitamin C] was tested, and the “Effect of antioxidant on ritonavir-induced inhibition of SEAP activity” value [1] was “significantly inhibited”, the “Effect of antioxidant on ritonavir-induced CHOP expression” value [2] was “significantly reduced” and the “Effect of antioxidant on ritonavir-induced ROS production” value [3] was “able to reduce”.
`CC(C)c1nc(CN(C)C(=O)N[C@H](C(=O)N[C@@H](Cc2ccccc2)C[C@H](O)[C@H](Cc2ccccc2)NC(=O)OCc2cncs2)C(C)C)cs1` [ritonavir, reference compound] was tested, and the CHOP expression ([2]; 15 µM) was “significantly induced”.
